Reference: ChEMBL document CHEMBL4351018, “Novel phenanthridin-6(5H)-one derivatives as potent and selective BET bromodomain inhibitors: Rational design, synthesis and biological evaluation” (Eur J Med Chem, 2019)

How the values were obtained:
[1] = molecular target: Bromodomain-containing protein 2 (Homo sapiens) (UniProt P25440); assay: Binding affinity to BRD2 bromodomain 1 (unknown origin) at 20 uM by Alpha screen assay relative to control
[2] = molecular target: Bromodomain-containing protein 2 (Homo sapiens) (UniProt P25440); assay: Binding affinity to BRD2 bromodomain 2 (unknown origin) at 20 uM by Alpha screen assay relative to control
[3] = molecular target: Bromodomain-containing protein 4 (Homo sapiens, UniProt O60885); assay: Binding affinity to recombinant human His-tagged BRD4 bromodomain 1 expressed in […] insect cells using biotinylated H4(1 to 21)K5/8/12/16Ac peptide as substrate at 20 uM preincubated for 30 mins followed by substrate addition and measured after 30 mins by Alpha screen assay relative to control
[4] = molecular target: Bromodomain testis-specific protein (Homo sapiens) (UniProt Q58F21); assay: Binding affinity to BRDT bromodomain 1 (unknown origin) at 20 uM by Alpha screen assay relative to control
[5] = molecular target: Bromodomain testis-specific protein (Homo sapiens) (UniProt Q58F21); assay: Binding affinity to BRDT bromodomain 2 (unknown origin) at 20 uM by Alpha screen assay relative to control
[6] = molecular target: T1, Bromodomain-containing protein 9 (Homo sapiens) (UniProt Q9H8M2); assay: Binding affinity to BRD9 (unknown origin) at 20 uM by Alpha screen assay relative to control
T1 sequence (whole entry): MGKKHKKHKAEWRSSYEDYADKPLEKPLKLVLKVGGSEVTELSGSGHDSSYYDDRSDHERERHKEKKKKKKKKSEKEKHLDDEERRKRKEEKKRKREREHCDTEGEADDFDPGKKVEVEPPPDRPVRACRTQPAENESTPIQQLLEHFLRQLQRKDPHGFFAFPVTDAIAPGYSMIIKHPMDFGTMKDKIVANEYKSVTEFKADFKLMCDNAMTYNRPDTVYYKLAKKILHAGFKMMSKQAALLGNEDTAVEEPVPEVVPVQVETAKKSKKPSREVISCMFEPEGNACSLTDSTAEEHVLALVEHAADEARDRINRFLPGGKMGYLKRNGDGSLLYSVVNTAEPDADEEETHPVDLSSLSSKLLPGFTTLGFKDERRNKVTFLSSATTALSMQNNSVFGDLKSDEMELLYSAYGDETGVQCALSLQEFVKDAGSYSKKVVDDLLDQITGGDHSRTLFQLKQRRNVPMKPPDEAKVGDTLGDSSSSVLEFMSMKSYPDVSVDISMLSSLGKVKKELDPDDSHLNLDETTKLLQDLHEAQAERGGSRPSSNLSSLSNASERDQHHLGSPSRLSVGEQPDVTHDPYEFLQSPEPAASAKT

[7] = tested on: HepG2; assay: Antiproliferative activity against human HepG2 cells incubated for 48 hrs by MTT assay; type: functional, cell-based; settings: HepG2, 48 h
Procedure, shortened: (§1)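 Cells kept in DMEM or RPMI 1640 with 10% FBS at 37 °C, 5% CO2. MTT added for 4 h at 37 °C, formazan dissolved in DMSO, OD read at 570 nm. Survival % taken relative to blank and control wells. Triplicate runs; IC50 from curve fit.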

[8] = tested on: SGC-7901; assay: Antiproliferative activity against human SGC7901 cells incubated for 48 hrs by MTT assay; type: functional, cell-based; settings: SGC-7901, 48 h; procedure, shortened: as §1
[9] = tested on: A549; assay: Induction of apoptosis in human A549 cells assessed as viable cells at 0.3 uM incubated for 48 hrs by annexin V-FITC/PI double staining based flow cytometric analysis (reference value: 98.2%); type: functional; settings: A549, 48 h, read-out: Activity
[10] = tested on: A549; assay: Induction of apoptosis in human A549 cells assessed as early apoptotic cells at 0.3 uM incubated for 48 hrs by annexin V-FITC/PI double staining based flow cytometric analysis (reference value: 1.76%); type: functional
[11] = tested on: A549; assay: Induction of apoptosis in human A549 cells assessed as viable cells at 1.0 uM incubated for 48 hrs by annexin V-FITC/PI double staining based flow cytometric analysis (reference value: 98.2%); type: functional; settings: A549, 48 h, read-out: Activity
[12] = tested on: A549; assay: Induction of apoptosis in human A549 cells assessed as early apoptotic cells at 1.0 uM incubated for 48 hrs by annexin V-FITC/PI double staining based flow cytometric analysis (reference value: 1.76%); type: functional
[13] = tested on: A549; assay: Induction of apoptosis in human A549 cells assessed as necrotic cells at 1.0 uM incubated for 48 hrs by annexin V-FITC/PI double staining based flow cytometric analysis (reference value: 0%); type: functional
[14] = tested on: A549; assay: Induction of apoptosis in human A549 cells assessed as necrotic cells at 3.0 uM incubated for 48 hrs by annexin V-FITC/PI double staining based flow cytometric analysis (reference value: 0%); type: functional
[15] = tested on: A549; assay: Induction of apoptosis in human A549 cells assessed as necrotic cells at 5.0 uM incubated for 48 hrs by annexin V-FITC/PI double staining based flow cytometric analysis (reference value: 0%); type: functional
[16] = AUC (0 to t) in Sprague-Dawley rat at 2.5 mg/kg, iv measured for 0.083 to 24 hrs by LC-MS/MS/MS analysis; type: ADME, organism-based; set-up: time upper 24 hr, dose 2.5 mg/kg, time lower 0.083 hr, route intravenous; settings: in vivo
[17] = Tmax in Sprague-Dawley rat at 2.5 mg/kg, iv measured for 0.083 to 24 hrs by LC-MS/MS analysis; type: ADME, organism-based; settings: in vivo
[18] = MRT (0 to t) in Sprague-Dawley rat at 2.5 mg/kg, iv measured for 0.083 to 24 hrs by LC-MS/MS analysis; type: ADME, organism-based; settings: in vivo
[19] = Cmax in Sprague-Dawley rat at 2.5 mg/kg, iv measured for 0.083 to 24 hrs by LC-MS/MS analysis; type: ADME, organism-based; set-up: dose 2.5 mg/kg, route intravenous; settings: in vivo
[20] = AUC (0 to t) in Sprague-Dawley rat at 10 mg/kg, po measured for 0.083 to 24 hrs by LC-MS/MS analysis; type: ADME, organism-based; set-up: time 0.083-24 hr, dose 10 mg/kg, route oral; settings: in vivo
[21] = Tmax in Sprague-Dawley rat at 10 mg/kg, po measured for 0.083 to 24 hrs by LC-MS/MS analysis; type: ADME, organism-based; settings: in vivo
[22] = MRT (0 to t) in Sprague-Dawley rat at 10 mg/kg, po measured for 0.083 to 24 hrs by LC-MS/MS analysis; type: ADME, organism-based; settings: in vivo
[23] = Volume of distribution at steady state in Sprague-Dawley rat at 2.5 mg/kg, iv measured for 0.083 to 24 hrs by LC-MS/MS analysis; type: ADME, organism-based; settings: in vivo, read-out: Vdss
[24] = Volume of distribution at steady state in Sprague-Dawley rat at 10 mg/kg, po measured for 0.083 to 24 hrs by LC-MS/MS analysis; type: ADME, organism-based; settings: in vivo
[25] = Cmax in Sprague-Dawley rat at 10 mg/kg, po measured for 0.083 to 24 hrs by LC-MS/MS analysis; type: ADME, organism-based; set-up: dose 10 mg/kg, route oral; settings: in vivo
[26] = tested on: A549; assay: Induction of cell cycle arrest in human A549 cells assessed as accumulation at […] phase at 5.0 uM incubated for 48 hrs by BrdU/PI staining based flow cytometric analysis; type: functional
Procedure, shortened: (§2)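 Subconfluent A549 cells exposed 48 h to 0.3–5.0 μM with DMSO vehicle control. Pulse-labelled with 10 μM BrdU for 30 min at 37 °C before harvest. Fixed in 70% ethanol, denatured in 2 M HCl, neutralised, then stained with fluorescein anti-BrdU antibody and propidium iodide. Analysed by flow cytometry with 488 nm excitation.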

[27] = tested on: A549; assay: Induction of cell cycle arrest in human A549 cells assessed as increase in accumulation at M phase incubated for 48 hrs by BrdU/PI staining based flow cytometric analysis; type: functional; procedure, shortened: as §2

Chain of Bromodomain-containing protein 2 (Homo sapiens) (P25440 whole entry, looked up): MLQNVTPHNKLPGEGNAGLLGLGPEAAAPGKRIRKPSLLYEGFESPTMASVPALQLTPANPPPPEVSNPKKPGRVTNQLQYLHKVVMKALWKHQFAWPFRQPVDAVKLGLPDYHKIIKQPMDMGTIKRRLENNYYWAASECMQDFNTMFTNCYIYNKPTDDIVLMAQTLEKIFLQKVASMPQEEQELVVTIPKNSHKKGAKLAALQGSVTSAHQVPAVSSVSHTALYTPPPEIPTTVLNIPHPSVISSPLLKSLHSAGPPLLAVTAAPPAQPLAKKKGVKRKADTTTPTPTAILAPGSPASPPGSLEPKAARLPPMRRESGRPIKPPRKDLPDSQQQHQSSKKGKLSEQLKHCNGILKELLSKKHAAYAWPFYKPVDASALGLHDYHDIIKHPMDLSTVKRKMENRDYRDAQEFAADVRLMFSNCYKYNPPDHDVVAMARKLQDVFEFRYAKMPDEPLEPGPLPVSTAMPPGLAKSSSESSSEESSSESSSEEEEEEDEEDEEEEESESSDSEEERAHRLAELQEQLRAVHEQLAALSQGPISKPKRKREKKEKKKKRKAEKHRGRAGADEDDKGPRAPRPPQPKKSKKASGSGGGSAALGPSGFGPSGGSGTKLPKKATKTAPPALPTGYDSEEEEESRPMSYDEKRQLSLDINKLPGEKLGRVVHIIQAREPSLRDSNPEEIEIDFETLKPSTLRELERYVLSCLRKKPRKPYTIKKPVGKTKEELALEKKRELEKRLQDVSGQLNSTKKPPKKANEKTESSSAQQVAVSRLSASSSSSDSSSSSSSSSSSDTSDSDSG

Activity [1]: > 70% | Activity [2]: > 70% | Activity [3]: > 70% | Activity [4]: > 70% | Activity [5]: > 70% | Activity [6]: > 30% | IC50 [7]: 4.83 µM | IC50 [8]: 5.35 µM | AUC(0-t) [16]: 0.383 µg·h/mL | Tmax [17]: 4.98 min | MRT last [18]: 7.93 h | Cmax [19]: 0.0969 µg/mL | AUC(0-t) [20]: 0.566 µg·h/mL | Tmax [21]: 5.33 h | MRT last [22]: 7.52 h | Vd [23]: 76.7 L/kg | Vdss [24]: 97.34 L/kg | Cmax [25]: 0.0524 µg/mL
SMILES: COc1ccc(Cl)cc1S(=O)(=O)Nc1ccc2[nH]c(=O)c3ccccc3c2c1
viability at 0.3 µM [9]: 69.6% | Activity [10]: 27.7% | viability at 1 µM [11]: 46.1% | Activity [12]: 47.8% | Activity [13]: 0.044% | Activity [14]: 0% | Activity [15]: 0.036% | Activity [26]: 81.66% | Activity [27]: Dose-dependent effect
